Screens: PubChem, several laboratories
Shown are actives, neighbours in structure and some others; about 2% of the full set was active somewhere.
ATG4B inhibitor – blocks human ATG4B protease cleavage of LC3 substrate | Q9Y4P1 | ATG4B cleavage of LC3-PLA2, NBD-HPC fluorescence, 1 h | inhibition, % at 8.33 µM | actives 0.51% (n = 340,000); in the data active means inhibition above about 40%
Target sequence (Q9Y4P1 whole entry, looked up): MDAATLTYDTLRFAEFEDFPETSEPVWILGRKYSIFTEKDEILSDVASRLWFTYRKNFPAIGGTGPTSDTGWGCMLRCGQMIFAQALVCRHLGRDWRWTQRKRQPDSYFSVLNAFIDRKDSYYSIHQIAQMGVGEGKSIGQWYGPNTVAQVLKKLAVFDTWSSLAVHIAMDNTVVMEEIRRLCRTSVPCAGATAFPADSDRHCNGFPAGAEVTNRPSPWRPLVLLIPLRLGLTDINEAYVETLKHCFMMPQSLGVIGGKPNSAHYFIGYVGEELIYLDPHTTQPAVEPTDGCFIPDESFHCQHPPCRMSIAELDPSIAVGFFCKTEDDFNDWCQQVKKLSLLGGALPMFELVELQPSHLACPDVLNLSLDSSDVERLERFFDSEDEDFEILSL
HNF4A DNA FP – change in binding of human HNF4 alpha to DNA. P41235. HNF4a-FITC DNA binding, fluorescence polarization, 1 h. activity change, % at 10 µM. actives 0.3% (n = 360,000); in the data active means activity change above about 30%, passing the limit was not always enough
SENP1 FRET inh – inhibitors of human SENP1 SUMO protease catalytic domain | inhibition, % at 10 µM | actives 0.21% (n = 360,000) | Q9P0U3 | recombinant SENP1 catalytic domain, CyPet-SUMO1-YPet FRET cleavage;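 active means inhibition at least 30% at 10 µM, raw YFP signal under a set limit, fluorescence ratio 0.5 to 1.5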
Target sequence (Q9P0U3 419-644 limits assumed): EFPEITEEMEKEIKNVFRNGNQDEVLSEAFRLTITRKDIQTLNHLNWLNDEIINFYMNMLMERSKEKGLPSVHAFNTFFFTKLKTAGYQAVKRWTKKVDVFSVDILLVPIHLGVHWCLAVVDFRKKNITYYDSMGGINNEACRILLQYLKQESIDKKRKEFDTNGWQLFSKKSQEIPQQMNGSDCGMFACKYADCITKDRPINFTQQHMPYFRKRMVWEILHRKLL
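Assay system – human recombinant His6-tagged SENP1 catalytic domain enzyme · Input – SENP1 enzyme, 20 pM final · Buffer or medium – Tris pH 8 buffer plus EDTA, NaCl, BME, BSA, NP40, catalase · Schedule – 50 min reaction at room temperature · Technique – FRET read of cyan and yellow fluorescence · Control set – no-enzyme wells low, DMSO-plus-enzyme wells high control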
Rpn11 inh – inhibitors of human proteasome Rpn11. human 26S proteasome, Ub4-pepOG fluorescence polarization; 20S core pre-blocked with epoxomicin. O00487. inhibition, % at 20 µM. actives 0.59% (n = 360,000);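 active means inhibition at 20 µM, scaled to each plate's controls, above about 33%, limit read from the data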
CSN deneddyl inh – inhibitors of human CSN-mediated cullin deneddylation; inhibition, % at 12.5 µM; Purified CSN, SCF-Nedd8-OG deneddylation, fluorescence polarization; actives 0.38% (n = 360,000);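 active means pattern-corrected inhibition above about 35%, with an unprinted fluorescence ratio check between 0.5 and 1.5, limit read from the data, passing the limit was not always enough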
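Detection – fluorescence polarization · System – HEK293T-derived human Csn5 enzyme · Controls – substrate-only high control, full reaction low control · Timing – 90 min, room temperature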
TPT1 inh – inhibitors of Candida albicans tRNA 2'-phosphotransferase TPT1 | actives 0.81% (n = 300,000) | inhibition, % at 5 µM | recombinant caTPT1, FP RNA substrate dephosphorylation;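 active means inhibition above the mean of all tested compounds plus 3 SD, set per screening campaign, cut at about 24% in these data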
ATG4B confirm – ATG4B (human) inhibition, single-dose confirmed; shares compounds with ATG4B inhibitor; ATG4B protease fluorescent substrate cleavage assay; inhibition, % at 8.33 µM; actives 92% (n = 320); AID 504757; in the data active means inhibition above about 39%
PLA2 counter – counter-screen for ATG4B inhibitors: human phospholipase A2. shares compounds with ATG4B inhibitor. purified PLA2, NBD-C6-HPC fluorescence, 45 min. inhibition, % at 8.33 µM. actives 66% (n = 1,600). AID 588402; in the data active means inhibition above about 50%
Hits are given with their value; - = inactive; . = not tested or not shown.

SMILES | ATG4B inhibitor | HNF4A DNA FP | SENP1 FRET inh | Rpn11 inh | CSN deneddyl inh | TPT1 inh | PLA2 counter | others
O=C(O)CCn1cc(/C=C\C(=O)c2ccc(Cl)cc2)c(-c2cccc(Br)c2)n1 | 45.8 | - | - | - | - | - | - | ATG4B confirm=69.3
Cc1cccc(C)c1OCC(=O)Nc1cccc(NC(=O)c2ccco2)c1 | 48 | - | - | - | - | - | - | ATG4B confirm=57
NC(=O)C1Cc2ccccc2CN1C(=O)c1cccc(Oc2ccccc2)c1 (stereo not given) | 47.3 | - | - | - | - | - | 94.2
C[C@H](NC(=O)c1ncn2c1c(=O)[nH]c1ccccc12)c1ccccc1 | . | - | - | - | - | . | .
COC(=O)C1=CN(c2ccc3c(c2)OCO3)C(N)=C(C#N)C1c1cccc(F)c1 (stereo not given) | . | - | - | . | - | . | .
COc1ccc(C)cc1N1C(=N)/C(=C2/Nc3ccccc3S2)C(c2ccccc2)C1=O (stereo not given) | 50 | - | - | - | - | - | -
O=C(NCC(c1cccs1)N1CCOCC1)C1CCN(S(=O)(=O)c2ccccc2C(F)(F)F)CC1 (stereo not given) | - | - | - | - | - | - | .
CCCC(=O)NC(=S)Nc1cccc(Cl)c1N1CCCCC1 | 41 | - | - | - | - | - | - | ATG4B confirm=56
O=C(c1ccco1)N1CCN(C2=NS(=O)(=O)c3ccccc32)CC1 | - | - | - | - | - | - | .
CC(C)(C)c1ccc(C(=O)Nc2ccccc2Cl)cc1 | 45 | - | - | - | - | - | 55
Nc1nc2cc(S(=O)(=O)N3CCOCC3)ccc2o1 | - | - | - | - | - | . | .
CCc1nc2c(OCc3ccc(Cl)cc3Cl)cccn2c1N(C)C(=O)c1ccccc1F | . | - | - | - | - | . | .
O=C(Cn1nnc(-c2ccccc2NC(=O)c2cccs2)n1)Nc1ccccc1 | - | - | - | - | - | - | .
CC(CNC(=S)Nc1cc(F)cc(F)c1)CSc1ccc(Cl)cc1 (stereo not given) | 46.5 | - | - | - | - | - | 69.5
CC(C)c1ccc2c(c1)C(c1ccc(N3CCOCC3)cc1)=NNC(c1cccs1)=N2 | 70 | - | - | . | - | - | 72
CCc1nn(CCCC(=O)NCc2ccccc2Br)c(=O)c2cc3occc3n12 | 51 | - | - | - | - | - | - | ATG4B confirm=66
N#Cc1cccnc1N1CCN(C(C(=O)NC2CCCC2)c2ccc(F)cc2)CC1 (stereo not given) | . | - | - | . | - | . | .
COC(=O)c1ccc(CSc2nc3c(c(=O)n2-c2ccc(C)cc2)SCC3)o1 | 48 | - | - | - | - | - | 70
CC1Cc2ccccc2N1S(=O)(=O)c1cccc(C(=O)N2Cc3ccccc3CC2C(N)=O)c1 (stereo not given) | 67.8 | - | - | - | - | . | 67.7
O=C(O)CC/C(=C\c1cccc(NC(=O)c2ccccc2Cl)c1)c1nc2ccccc2s1 | 43 | - | - | - | - | - | 62
O=C1Nc2ccccc2C(=O)N(C2CCCC2)C1C(=O)NC1CC1 (stereo not given) | . | - | - | . | - | . | .
CCOC(=O)C1(CCc2ccccc2)CCN(C(=O)c2ccoc2)CC1 | - | - | - | - | - | - | .
Fc1ccc(C2c3[nH]c4ccccc4c3CCN2Cc2cccn2-c2ncccn2)cc1 (stereo not given) | 41 | - | - | - | - | - | - | ATG4B confirm=70
O=C(Cn1nnc(-c2ccc(Cl)cc2)n1)NC(=O)NC1CCCC1 | . | - | - | - | - | . | .
CC(C)c1ccc(NC2CCCN(C(=O)c3ccoc3)C2)cc1 (stereo not given) | 56 | - | - | - | - | - | 60
SMILES | ATG4B inhibitor | HNF4A DNA FP | SENP1 FRET inh | Rpn11 inh | CSN deneddyl inh | TPT1 inh | PLA2 counter | others
Cn1c(=O)c2cc(S(=O)(=O)NC(C(=O)Nc3cccnc3)c3ccccc3)ccc2n(C)c1=O (stereo not given) | - | - | - | - | - | - | .
O=C(c1cc(-c2ccco2)on1)N1CCCc2ccccc21 | 62.9 | - | - | - | - | - | -
O=C(CSc1nc2ccccc2c(=O)n1-c1ccc(Cl)cc1)N/N=C/C=C/c1ccccc1[N+](=O)[O-] | 54 | - | - | - | - | - | - | ATG4B confirm=72
CCc1nc2ccc(C(=O)N3CCN(C(=O)c4ccco4)CC3)cn2c1N(CC)CCOC | . | - | - | - | - | . | .
Cc1ccc2nc(N3C(=O)C(O)=C(C(=O)c4ccc(C)o4)C3c3ccco3)sc2c1 (stereo not given) | - | - | - | - | - | . | .
COc1cccc(OCCCn2ccnc2)c1 | - | - | - | - | - | - | .
O=C(O)CC/C(=C\c1ccccc1[N+](=O)[O-])c1nc2ccccc2s1 | 53 | - | - | - | - | - | 51
CC(C)c1ccc(NC2CCCN(C(=O)c3cc(C(C)C)nc(N)n3)C2)cc1 (stereo not given) | 75 | - | - | - | - | - | 77
C=CCNc1nc2cc(-c3ccccc3OC)sc2c(=O)n1C | . | - | - | - | - | . | .
Nc1ccn([C@@H]2O[C@H](CNC(=O)[C@@H](Cc3cccnc3)NC=O)[C@@H](O)[C@H]2O)c(=O)n1 | . | - | - | - | - | . | .
COc1ccc2[nH]c(=O)cc(C(=O)O)c2c1 | - | - | - | - | - | - | .
CC(C)(C)n1ncc2c(=O)n(Cc3ccccc3Br)cnc21 | 41 | - | - | - | - | . | - | ATG4B confirm=69
CC1(C)Cc2c(sc3c2c(=N)n(Cc2ccco2)c(=O)n3CC(=O)Nc2cccc(Cl)c2)CO1 | 53 | - | - | - | - | - | 60
CCOC(=O)c1ccc(NC(=O)NCc2ccccc2)cc1 | 49.2 | - | - | - | - | - | 55.8
Cc1cccc(C)c1NC(=O)CN1C(=O)S/C(=C\c2cccn2-c2cccc(C(=O)O)c2)C1=O | 46.9 | - | - | - | - | - | -
COc1ccc(C2=NOC(Cn3nc(-c4ccccc4)cc3C(=O)NCc3cccc(C(F)(F)F)c3)C2)cc1 (stereo not given) | - | - | - | - | - | . | .
O=C1C(=O)c2c(C(=O)c3ccccc3)coc2-c2ccccc21 | 64.5 | - | - | - | - | - | 88.8
Cc1cccc(-n2cnc3cc(C(=O)N4CCc5ccccc54)ccc32)c1 | 62 | - | - | - | - | - | 64
O=C(O)c1cc(Br)ccc1NN=C1CCCCC1 | 50 | - | - | - | - | - | - | ATG4B confirm=62
CCOC(=O)C1CCN(C2=NC(=O)/C(=C/c3ccc(Cl)cc3)S2)CC1 | - | - | - | - | - | - | .
NC(=O)C1Cc2ccccc2CN1C(=O)c1nn(Cc2ccccc2)c(=O)c2ccccc12 (stereo not given) | 40.9 | - | - | - | - | . | 61.0
COc1ccc(/C=C2\SC(N)=NC2=O)cc1Br | - | - | - | - | - | - | .
